# Laboratory results reported in ChEMBL document CHEMBL1155796, “Lupane-type triterpenoids from Microtropis fokienensis and Perrottetia arisanensis and the apoptotic effect of 28-hydroxy-3-oxo-lup-20(29)-en-30-al” (J Nat Prod, 2008).
# Activity calls are given as the source filed them. The calls are words filed in the database; no cut-off is given here.
# Legend:
# MDA-MB-231 = assay: Cytotoxicity against human MDA-MB-231 cells by MTT assay; assay type: functional, cell-based
# Procedure, shortened: (§1)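 Freshly trypsinized cells were seeded at 5000-10 000 per well, and compounds were added from DMSO stocks and left for 3 days. Attached cells were then given MTT ([…], 1 h) and dissolved in DMSO, with absorbance read at 550 nm.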
# MCF7 = assay: Cytotoxicity against human MCF7 cells by MTT assay; assay type: functional, cell-based; procedure, shortened: as §1
# HL-60 [1] = assay: Cytotoxicity against human HL60 cells by MTT assay; assay type: functional, cell-based; procedure, shortened: as §1
# Ca9-22 = assay: Cytotoxicity against human sCa9-22 cells by MTT assay; assay type: functional, cell-based; procedure, shortened: as §1
# HepG2 = assay: Cytotoxicity against human HepG2 cells by MTT assay; assay type: functional, cell-based; procedure, shortened: as §1
# A549 = assay: Cytotoxicity against human A549 cells by MTT assay; assay type: functional, cell-based; procedure, shortened: as §1
# [2] = Cytotoxicity against human Hep3B cells by MTT assay; assay type: functional, cell-based, Hep 3B2; procedure, shortened: as §1
# HL-60 [3] = assay: Cell cycle arrest in human HL60 cells assessed as accumulation at subG1 cells at 5 ug/ml after 24 hrs; assay type: functional
# Procedure, shortened: (§2)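 Treated and control HL60 cells harvested, washed in cold PBS, fixed in 70% ethanol and held at 4 °C. […] DNA content read by flow cytometry. Fractions in sub-G1, G0/G1, S and G2/M assigned by cell-cycle modelling software.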
# HL-60 [4] = assay: Cell cycle arrest in human HL60 cells assessed as accumulation at G0/G1 cells at 5 ug/ml after 24 hrs; assay type: functional; procedure, shortened: as §2
# HL-60 [5] = assay: Induction of apoptosis in human HL60 cells assessed as PARP cleavage by Western blotting; assay type: functional, cell-based
# Procedure, shortened: (§3)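 Lysate cleared at 20000g, 30 min, 4 °C and protein measured by BCA. 50 µg resolved on 12% SDS-PAGE, blotted to PVDF and probed for PARP, Bax and Bcl-2, with β-tubulin as loading control.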
# HL-60 [6] = assay: Cell cycle arrest in human HL60 cells assessed as accumulation at G2 cells at 1.250 ug/ml after 24 hrs; assay type: functional; procedure, shortened: as §2
# HL-60 [7] = assay: Cell cycle arrest in human HL60 cells assessed as accumulation at G2 cells at 2.5 ug/ml after 24 hrs; assay type: functional; procedure, shortened: as §2
# HL-60 [8] = assay: Induction of apoptosis in human HL60 cells assessed as effect on Bcl2 protein level by Western blotting; assay type: functional, cell-based; procedure, shortened: as §3
# HL-60 [9] = assay: Cell cycle arrest in human HL60 cells assessed as accumulation at S cells at 0.625 ug/ml after 24 hrs by flow cytometry; assay type: functional; procedure, shortened: as §2
# HL-60 [10] = assay: Cell cycle arrest in human HL60 cells assessed as accumulation at subG1 cells at 0.625 ug/ml after 24 hrs by flow cytometry; assay type: functional; procedure, shortened: as §2
# HL-60 [11] = assay: Cell cycle arrest in human HL60 cells assessed as accumulation at subG1 cells at 2.5 ug/ml after 24 hrs; assay type: functional; procedure, shortened: as §2
# HL-60 [12] = assay: Cell cycle arrest in human HL60 cells assessed as accumulation at subG1 cells at 1.250 ug/ml after 24 hrs; assay type: functional; procedure, shortened: as §2
# HL-60 [13] = assay: Cell cycle arrest in human HL60 cells assessed as accumulation at G0/G1 cells at 0.625 ug/ml after 24 hrs by flow cytometry; assay type: functional; procedure, shortened: as §2
# HL-60 [14] = assay: Cell cycle arrest in human HL60 cells assessed as accumulation at S cells at 2.5 ug/ml after 24 hrs; assay type: functional; procedure, shortened: as §2
# HL-60 [15] = assay: Cell cycle arrest in human HL60 cells assessed as accumulation at G0/G1 cells at 2.5 ug/ml after 24 hrs; assay type: functional; procedure, shortened: as §2
# HL-60 [16] = assay: Cell cycle arrest in human HL60 cells assessed as accumulation at G0/G1 cells at 1.250 ug/ml after 24 hrs; assay type: functional; procedure, shortened: as §2
# HL-60 [17] = assay: Induction of apoptosis in human HL60 cells assessed as increase in Bax protein level by Western blotting; assay type: functional, cell-based; procedure, shortened: as §3
# HL-60 [18] = assay: Cell cycle arrest in human HL60 cells assessed as accumulation at G2 cells at 5 ug/ml after 24 hrs; assay type: functional; procedure, shortened: as §2
# HL-60 [19] = assay: Cell cycle arrest in human HL60 cells assessed as accumulation at G2 cells at 0.625 ug/ml after 24 hrs by flow cytometry; assay type: functional; procedure, shortened: as §2
# HL-60 [20] = assay: Cell cycle arrest in human HL60 cells assessed as accumulation at S cells at 5 ug/ml after 24 hrs; assay type: functional; procedure, shortened: as §2
# HL-60 [21] = assay: Cell cycle arrest in human HL60 cells assessed as accumulation at S cells at 1.250 ug/ml after 24 hrs; assay type: functional; procedure, shortened: as §2
# B16 = assay: Cytotoxicity against mouse B16 cells; assay type: functional, cell-based
SMILES,IC50 (MDA-MB-231),IC50 (MCF7),IC50 (HL-60 [1]),IC50 (Ca9-22),IC50 (HepG2),IC50 (A549),IC50 [2],IC50 (B16),other results
C=C(C)[C@@H]1CC[C@]2(CO)CC[C@]3(C)[C@H](CC[C@@H]4[C@@]5(C)CC[C@@H](O)C(C)(C)[C@@H]5CC[C@]43C)[C@@H]12 [3-EPI-BETULIN],> 20 µg/mL,16 µg/mL,1.7 µg/mL,> 20 µg/mL,6.7 µg/mL,15.7 µg/mL,9.3 µg/mL,,
C=C(C)[C@@H]1CC[C@]2(C(=O)O)CC[C@]3(C)[C@H](CC[C@@H]4[C@@]5(C)CC[C@@H](O)C(C)(C)[C@@H]5CC[C@]43C)[C@@H]12 [EPIBETULINIC ACID],9.2 µg/mL,9.7 µg/mL,2.3 µg/mL,,9.3 µg/mL,9.7 µg/mL,8.1 µg/mL,,
C=C(C=O)[C@@H]1CC[C@]2(CO)CC[C@]3(C)[C@H](CC[C@@H]4[C@@]5(C)CCC(=O)C(C)(C)[C@@H]5CC[C@]43C)[C@@H]12,7.9 µg/mL,2.9 µg/mL,1.6 µg/mL,1.4 µg/mL,12.6 µg/mL,16.4 µg/mL,4.7 µg/mL,,Activity (HL-60 [3]): 57.8%; Activity (HL-60 [4]): 14.6%; Activity (HL-60 [5]): Active; Activity (HL-60 [6]): 11.2%; Activity (HL-60 [7]): 11.5%; Activity (HL-60 [8]): inactive; Activity (HL-60 [9]): 30.3%; Activity (HL-60 [10]): 1.6%; Activity (HL-60 [11]): 10.2%; Activity (HL-60 [12]): 2.8%; Activity (HL-60 [13]): 54.2%; Activity (HL-60 [14]): 22.3%; Activity (HL-60 [15]): 56%; Activity (HL-60 [16]): 55.5%; Activity (HL-60 [17]): Active; Activity (HL-60 [18]): 7.8%; Activity (HL-60 [19]): 13.9%; Activity (HL-60 [20]): 19.8%; Activity (HL-60 [21]): 30.5%
C=C(C)[C@@H]1CC[C@]2(C(=O)O)CC[C@]3(C)[C@H](CC[C@@H]4[C@@]5(C)CC[C@H](O)C(C)(C)[C@@H]5CC[C@]43C)[C@@H]12 [BETULINIC ACID],3.5 µg/mL,4 µg/mL,2 µg/mL,> 20 µg/mL,3.1 µg/mL,2.8 µg/mL,1.7 µg/mL,5 µg/mL,
C=C(CO)[C@@H]1CC[C@]2(C)CC[C@]3(C)[C@H](CC[C@@H]4[C@@]5(C)CCC(=O)C(C)(C)[C@@H]5CC[C@]43C)[C@@H]12,,,,,,,,9.2 µg/mL,
COc1cccc2c1C(=O)c1c(O)c3c(c(O)c1C2=O)C[C@@](O)(C(=O)CO)C[C@@H]3O[C@H]1C[C@H](N)[C@H](O)[C@H](C)O1 [DOXORUBICIN],0.15 µg/mL,0.32 µg/mL,0.003 µg/mL,0.09 µg/mL,0.17 µg/mL,,0.27 µg/mL,,
